From ChEMBL document CHEMBL4699539, “Dual antagonists of α5β1/αvβ1 integrin for airway hyperresponsiveness” (Bioorg Med Chem Lett, 2020) come the findings set out here.

As a reminder, the IC50 is the concentration that inhibits the measured activity by half.

Activity calls are given as the source filed them. The rule behind the calls is not given here. Where only a bound is given, the exact number is not on record here.

In data set [1] the target is T1, Integrin alpha-5/beta-1 (Homo sapiens, UniProt P05556+P08648). The data set can be described thus: Inhibition of alpha5beta1 integrin (unknown origin) by solid phase binding assay. Format: protein-complex assay.
T1 sequence (P05556 21-798 limits assumed): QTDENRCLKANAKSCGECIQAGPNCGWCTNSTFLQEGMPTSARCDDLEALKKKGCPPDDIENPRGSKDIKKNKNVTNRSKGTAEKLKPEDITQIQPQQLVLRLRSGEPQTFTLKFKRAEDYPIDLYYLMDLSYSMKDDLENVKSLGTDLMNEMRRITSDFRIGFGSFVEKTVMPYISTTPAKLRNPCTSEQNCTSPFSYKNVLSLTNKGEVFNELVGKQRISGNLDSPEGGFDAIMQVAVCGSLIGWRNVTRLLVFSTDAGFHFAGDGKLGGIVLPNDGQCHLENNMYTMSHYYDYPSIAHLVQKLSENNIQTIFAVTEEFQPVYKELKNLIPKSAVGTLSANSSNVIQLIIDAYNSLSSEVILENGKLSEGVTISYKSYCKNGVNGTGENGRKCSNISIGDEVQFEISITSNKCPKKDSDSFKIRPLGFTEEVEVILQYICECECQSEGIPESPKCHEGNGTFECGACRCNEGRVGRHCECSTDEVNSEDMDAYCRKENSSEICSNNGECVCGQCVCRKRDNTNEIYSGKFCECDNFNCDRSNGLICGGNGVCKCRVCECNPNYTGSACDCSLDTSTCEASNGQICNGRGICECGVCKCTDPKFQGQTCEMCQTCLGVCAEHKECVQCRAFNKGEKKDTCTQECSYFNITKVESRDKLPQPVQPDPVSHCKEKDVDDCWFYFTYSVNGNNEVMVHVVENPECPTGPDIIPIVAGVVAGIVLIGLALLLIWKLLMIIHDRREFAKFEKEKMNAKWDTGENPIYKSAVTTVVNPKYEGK
T1 sequence (P08648 42-894 limits assumed): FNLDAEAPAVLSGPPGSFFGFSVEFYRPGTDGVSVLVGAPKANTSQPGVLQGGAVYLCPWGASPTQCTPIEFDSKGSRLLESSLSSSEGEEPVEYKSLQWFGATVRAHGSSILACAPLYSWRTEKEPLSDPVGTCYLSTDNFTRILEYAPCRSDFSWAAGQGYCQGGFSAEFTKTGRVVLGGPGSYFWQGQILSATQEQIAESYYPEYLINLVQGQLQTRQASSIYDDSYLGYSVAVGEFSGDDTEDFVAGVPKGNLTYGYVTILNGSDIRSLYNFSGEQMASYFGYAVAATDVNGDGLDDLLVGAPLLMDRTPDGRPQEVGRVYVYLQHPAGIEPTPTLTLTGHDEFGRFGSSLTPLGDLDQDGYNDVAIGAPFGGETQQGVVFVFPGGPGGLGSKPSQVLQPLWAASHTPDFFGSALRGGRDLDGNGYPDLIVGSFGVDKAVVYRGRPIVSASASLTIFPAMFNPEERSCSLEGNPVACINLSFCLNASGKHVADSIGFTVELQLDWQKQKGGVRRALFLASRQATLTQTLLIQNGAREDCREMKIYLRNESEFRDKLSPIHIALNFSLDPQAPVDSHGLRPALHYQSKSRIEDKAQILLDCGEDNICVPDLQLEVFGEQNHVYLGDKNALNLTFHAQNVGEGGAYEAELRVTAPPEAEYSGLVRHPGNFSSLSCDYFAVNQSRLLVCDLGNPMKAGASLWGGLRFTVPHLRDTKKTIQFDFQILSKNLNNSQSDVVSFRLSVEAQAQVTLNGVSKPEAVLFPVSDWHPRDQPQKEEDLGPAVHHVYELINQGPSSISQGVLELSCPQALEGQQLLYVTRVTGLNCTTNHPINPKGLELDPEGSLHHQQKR
T1 sequence (P08648 895-1049 limits assumed): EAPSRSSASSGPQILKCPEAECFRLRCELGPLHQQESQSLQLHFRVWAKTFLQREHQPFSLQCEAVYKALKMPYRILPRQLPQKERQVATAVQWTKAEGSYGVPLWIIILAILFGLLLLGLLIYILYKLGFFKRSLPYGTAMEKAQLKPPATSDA
Data set [2] concerns the target T2, Integrin alpha-V/beta-1 (Homo sapiens, UniProt P05556+P06756). Nature of the data set: Inhibition of alphavbeta1 integrin (unknown origin) by solid phase binding assay. Format: protein-complex assay.
Data set [3] addresses T3, Integrin alpha-V/beta-3 (Homo sapiens, UniProt P05106+P06756). The data set can be described thus: Inhibition of alphavbeta3 integrin (unknown origin) by solid phase binding assay. Format: protein-complex assay.
Data set [4] concerns the target Integrin alpha-V/beta-5 (Homo sapiens, UniProt P06756+P18084). Nature of the data set: Inhibition of alphavbeta5 integrin (unknown origin) by solid phase binding assay. It counts as protein-complex assay.
Data set [5] concerns the target Integrin alpha-V/beta-6 (Homo sapiens, UniProt P06756+P18564). The data set can be described thus: Inhibition of alphavbeta6 integrin (unknown origin) by solid phase binding assay. Format: protein-complex assay.
Data set [6] has as its target Integrin alpha-V/beta-8 (Homo sapiens, UniProt P06756+P26012). Nature of the data set: Inhibition of alphavbeta8 integrin (unknown origin) by solid phase binding assay. It counts as protein-complex assay.
Data set [7] deals with Integrin alpha-4/beta-1 (Homo sapiens, UniProt P05556+P13612). Nature of the data set: Inhibition of alpha4beta1 integrin (unknown origin) by solid phase binding assay. Format: protein-complex assay.
Chain of Integrin alpha-4/beta-1 (P05556 whole entry): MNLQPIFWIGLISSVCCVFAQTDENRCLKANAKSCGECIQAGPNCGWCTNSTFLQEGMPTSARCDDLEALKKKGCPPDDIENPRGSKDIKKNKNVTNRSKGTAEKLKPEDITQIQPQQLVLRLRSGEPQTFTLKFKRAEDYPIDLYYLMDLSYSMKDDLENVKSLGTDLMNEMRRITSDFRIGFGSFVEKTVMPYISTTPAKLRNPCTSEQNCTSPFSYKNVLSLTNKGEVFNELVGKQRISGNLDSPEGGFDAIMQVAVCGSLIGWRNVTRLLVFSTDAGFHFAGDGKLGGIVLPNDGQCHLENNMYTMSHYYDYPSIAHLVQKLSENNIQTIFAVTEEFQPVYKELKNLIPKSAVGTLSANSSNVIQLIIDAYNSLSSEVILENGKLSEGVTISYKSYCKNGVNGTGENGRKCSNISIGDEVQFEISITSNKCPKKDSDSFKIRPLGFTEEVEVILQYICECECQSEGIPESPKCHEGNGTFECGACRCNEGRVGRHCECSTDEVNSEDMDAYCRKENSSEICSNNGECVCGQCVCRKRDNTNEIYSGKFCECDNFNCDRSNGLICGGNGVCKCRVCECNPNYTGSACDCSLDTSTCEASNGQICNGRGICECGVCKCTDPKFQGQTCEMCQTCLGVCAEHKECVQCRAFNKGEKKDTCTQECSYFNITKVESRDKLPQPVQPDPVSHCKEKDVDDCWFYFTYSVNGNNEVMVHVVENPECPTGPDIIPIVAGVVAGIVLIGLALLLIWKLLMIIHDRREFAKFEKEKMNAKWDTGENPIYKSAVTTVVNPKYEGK
Chain of Integrin alpha-4/beta-1 (P13612 whole entry): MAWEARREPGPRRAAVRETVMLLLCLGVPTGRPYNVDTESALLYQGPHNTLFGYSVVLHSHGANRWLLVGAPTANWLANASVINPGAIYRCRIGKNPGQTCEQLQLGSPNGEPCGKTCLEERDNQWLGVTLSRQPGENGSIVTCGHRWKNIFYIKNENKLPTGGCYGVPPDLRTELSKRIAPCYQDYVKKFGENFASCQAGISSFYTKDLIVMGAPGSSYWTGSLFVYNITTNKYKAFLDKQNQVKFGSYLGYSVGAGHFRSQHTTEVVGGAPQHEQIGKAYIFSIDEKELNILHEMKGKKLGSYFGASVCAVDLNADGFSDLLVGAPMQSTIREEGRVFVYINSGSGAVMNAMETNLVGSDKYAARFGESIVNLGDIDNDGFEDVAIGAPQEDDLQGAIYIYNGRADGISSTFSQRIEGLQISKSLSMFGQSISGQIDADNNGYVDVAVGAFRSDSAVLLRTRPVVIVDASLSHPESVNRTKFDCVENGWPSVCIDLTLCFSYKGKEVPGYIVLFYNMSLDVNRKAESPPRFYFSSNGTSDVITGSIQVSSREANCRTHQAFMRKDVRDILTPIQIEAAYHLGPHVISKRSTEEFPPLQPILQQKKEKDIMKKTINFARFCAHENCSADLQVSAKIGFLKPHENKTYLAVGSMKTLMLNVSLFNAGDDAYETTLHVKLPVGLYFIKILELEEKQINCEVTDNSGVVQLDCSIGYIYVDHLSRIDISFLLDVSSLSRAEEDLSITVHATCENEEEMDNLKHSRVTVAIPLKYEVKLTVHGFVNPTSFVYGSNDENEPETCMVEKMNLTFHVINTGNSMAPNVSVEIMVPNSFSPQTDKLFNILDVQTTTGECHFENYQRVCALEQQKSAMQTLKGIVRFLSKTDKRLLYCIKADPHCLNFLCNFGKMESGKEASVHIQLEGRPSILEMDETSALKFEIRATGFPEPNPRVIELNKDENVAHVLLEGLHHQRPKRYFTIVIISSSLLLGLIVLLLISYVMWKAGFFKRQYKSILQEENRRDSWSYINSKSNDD
For data set [8], the species on record is Homo sapiens. Nature of the data set: Selectivity index, ratio of IC50 for alphavbeta3 integrin (unknown origin) to IC50 for alpha4beta1 integrin (unknown origin) by solid phase binding assay.
Data set [9] deals with T1, Integrin alpha-5/beta-1. The data set can be described thus: Inhibition of alpha5beta1 integrin in human SW480 cells assessed as inhibition of cell adhesion to fibronectin incubated for 60 mins by crystal violet staining based analysis. A digest of the protocol:
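Adhesion of SW480 cells plated on fibronectin coated at 0.3 µg/ml, used to measure α5β1-mediated attachment. IC50 values are means ± S.D., n = 3 or higher.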

Data set [10] deals with T2, Integrin alpha-V/beta-1. The data set can be described thus: Inhibition of alphavbeta1 integrin (unknown origin) expressed in CHO cells assessed as inhibition of cell adhesion to fibronectin incubated for 60 mins by crystal violet staining based analysis. Put shortly:
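Adhesion of CHOαv cells to fibronectin coated at 0.3 µg/ml, used to measure αvβ1-mediated attachment. IC50 values are means ± S.D., n = 3 or higher.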

Data set [11] concerns the target T3, Integrin alpha-V/beta-3. Nature of the data set: Inhibition of alphavbeta3 integrin (unknown origin) expressed in human SW480 cells transfected with human beta3 assessed as inhibition of cell adhesion to fibrinogen incubated for 60 mins by crystal violet staining based analysis. Put shortly:
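SW480 cells transfected with human β3, allowed to adhere to fibrinogen coated at 1 µg/ml, used to measure αvβ3-mediated attachment. IC50 values are means ± S.D., n = 3 or higher.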

A short description of data set [12]: Apparent permeability of the compound across apical to basolateral side in human Caco-2 cells. It counts as ADME, cell-based.
Data set [13] can be described thus: Apparent permeability of the compound across basolateral to apical side in human Caco-2 cells. It counts as ADME, cell-based. Background: Caco-2 monolayers are a common model of the intestinal barrier.
For data set [14], the species on record is Mus musculus. The data set can be described thus: Antagonist activity at alpha5beta1 integrin/alphavbeta1 integrin in mouse tracheal rings assessed as inhibition of methacholine-induced airway hyperresponsiveness at 100 nM pretreated with IL-13 for 12 hrs followed by incubation with compound for 1 hr in presence of methacholine. Format: tissue-based. Conditions: Trachea, filed as antagonist. A digest of the protocol: (§1)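 Wild-type mouse tracheal rings incubated 12 h with IL-13 (100 ng/mL), then 1 h with compound or vehicle. Force generated was measured in response to a range of methacholine concentrations. Negative-control rings received no IL-13. n=3 rings per group; statistics by repeated measures of variance.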

For data set [15], the species on record is Mus musculus. Nature of the data set: Antagonist activity at alpha5beta1 integrin/alphavbeta1 integrin in mouse tracheal rings assessed as inhibition of methacholine-induced airway hyperresponsiveness at 100 nM incubated with compound for 1 hr in presence of methacholine. It counts as tissue-based. Conditions: Trachea, filed as antagonist. A digest of the protocol: as §1

T2 sequence (P05556 21-798 limits assumed): as the sequence (P05556 21-798 limits assumed) above
T2 sequence (P06756 31-889 limits assumed): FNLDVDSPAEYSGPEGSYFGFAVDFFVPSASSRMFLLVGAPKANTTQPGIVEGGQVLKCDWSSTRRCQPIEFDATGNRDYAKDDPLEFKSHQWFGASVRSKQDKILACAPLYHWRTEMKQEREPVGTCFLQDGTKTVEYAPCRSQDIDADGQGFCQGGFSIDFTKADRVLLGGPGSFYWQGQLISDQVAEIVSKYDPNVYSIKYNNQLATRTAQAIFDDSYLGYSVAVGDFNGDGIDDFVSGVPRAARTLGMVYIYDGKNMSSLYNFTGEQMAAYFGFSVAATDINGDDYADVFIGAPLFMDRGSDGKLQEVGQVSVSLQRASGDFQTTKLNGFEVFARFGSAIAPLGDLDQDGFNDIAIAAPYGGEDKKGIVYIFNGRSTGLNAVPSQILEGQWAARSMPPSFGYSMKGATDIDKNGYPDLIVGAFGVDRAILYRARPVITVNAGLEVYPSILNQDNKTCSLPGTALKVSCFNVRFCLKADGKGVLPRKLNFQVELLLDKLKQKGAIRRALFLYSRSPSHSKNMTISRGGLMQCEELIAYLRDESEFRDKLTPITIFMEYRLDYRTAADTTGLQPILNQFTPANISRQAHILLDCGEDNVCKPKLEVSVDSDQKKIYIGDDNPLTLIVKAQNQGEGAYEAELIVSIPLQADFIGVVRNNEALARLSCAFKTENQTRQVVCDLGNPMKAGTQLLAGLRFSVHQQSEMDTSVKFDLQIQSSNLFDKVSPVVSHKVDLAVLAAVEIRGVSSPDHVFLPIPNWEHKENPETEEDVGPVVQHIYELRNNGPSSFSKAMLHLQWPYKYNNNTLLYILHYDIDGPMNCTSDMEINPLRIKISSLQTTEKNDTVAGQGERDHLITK
T2 sequence (P06756 891-1048 limits assumed): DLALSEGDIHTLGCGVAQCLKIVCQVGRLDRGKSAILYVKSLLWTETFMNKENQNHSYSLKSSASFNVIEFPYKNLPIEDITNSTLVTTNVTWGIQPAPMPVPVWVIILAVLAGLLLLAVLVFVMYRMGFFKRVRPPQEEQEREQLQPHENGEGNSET

For the compound `N=C(N)Nc1cc(NC(=O)CCCCNC(=O)C23CC4CC(CC(C4)C2)C3)cc(C(=O)NCC(=O)NC[C@H](NC(=O)[C@@H]2CCCN2S(=O)(=O)c2ccccc2)C(=O)O)c1`, the IC50 is 0.7 nM in [1]; < 0.1 nM in data set [2]; > 10000 nM in data set [3]; 320 nM in data set [4]; 1870 nM in data set [5]; 6830 nM in [6]. Further, the IC50 in [7] came out at 182 nM. The Ratio IC50 in data set [8] was > 100.
As to `N=C(N)NCCCCCCNC(=O)NC[C@H](NC(=O)[C@@H]1CCCN1S(=O)(=O)c1ccccc1)C(=O)O`, the IC50 in [9] is 900 nM; in data set [10] it was 0.9 nM; in data set [11], 15000 nM.
As to `N=C(N)Nc1cc(NC(=O)CCCNC(=O)C23CC4CC(CC(C4)C2)C3)cc(C(=O)NCC(=O)NC[C@H](NC(=O)[C@@H]2CCCN2S(=O)(=O)c2ccccc2)C(=O)O)c1`, the IC50 in data set [9] was 2.6 nM; in data set [10] it was 0.8 nM; in data set [11], 8800 nM; in data set [1] it was 0.8 nM; in [2], 0.14 nM; in data set [3], > 10000 nM. The IC50 in data set [4] was 3000 nM; in data set [5], 2760 nM; in [6], > 10000 nM; in data set [7], 105 nM. In addition, the results for the Papp in data set [12] and in [13] were 0.37 10^-6 cm/s and 0.27 10^-6 cm/s, respectively. Also, the Ratio IC50 in data set [8] was > 100.
For `N=C(N)Nc1cc(NC(=O)CNC(=O)C23CC4CC(CC(C4)C2)C3)cc(C(=O)NCC(=O)NC[C@H](NC(=O)[C@@H]2CCCN2S(=O)(=O)c2ccccc2)C(=O)O)c1`, the IC50 was 1.6 nM in [1]; < 0.1 nM in data set [2]; > 10000 nM in [3]; > 10000 nM in [4]; > 10000 nM in data set [5]; > 10000 nM in data set [6]. In data set [7], this compound showed an IC50 of 136 nM.
As to `N=C(N)Nc1cccc(C(=O)NNC(=O)NC[C@H](NC(=O)[C@@H]2CCCN2S(=O)(=O)c2ccccc2)C(=O)O)c1`, the IC50 amounted to 50 nM in data set [9], 158 nM in [10] and 6500 nM in data set [11].
For `N=C(N)Nc1cccc(C(=O)NCC(=O)NC[C@H](NC(=O)[C@@H]2CCCN2S(=O)(=O)c2ccccc2)C(=O)O)c1`, the IC50 in data set [10] was 32 nM; in [11], 1100 nM. Besides, the inhibition entry in data set [14] and in data set [15] was “Active” each time.
On to `N=C(N)NCCCCNC(=O)NC[C@H](NC(=O)[C@@H]1CCCN1S(=O)(=O)c1ccccc1)C(=O)O`, for which the IC50 was 9700 nM in [9], 4 nM in [10] and > 100000 nM in data set [11].
Regarding `CCCCCCCC(=O)Nc1cc(NC(=N)N)cc(C(=O)NCC(=O)NC[C@H](NC(=O)[C@@H]2CCCN2S(=O)(=O)c2ccccc2)C(=O)O)c1`, the values for the IC50 in data set [9] and in data set [11] were 110 nM and 16800 nM, respectively.
In the case of `N=C(N)NCCCCCNC(=O)NC[C@H](NC(=O)[C@@H]1CCCN1S(=O)(=O)c1ccccc1)C(=O)O`, the IC50 in data set [9] is 500 nM; in [10], 0.8 nM.
For `N=C(N)Nc1cc(NC(=O)CCCN)cc(C(=O)NCC(=O)NC[C@H](NC(=O)[C@@H]2CCCN2S(=O)(=O)c2ccccc2)C(=O)O)c1`, the IC50 was determined as 32 nM in data set [9] and 56000 nM in data set [11].
With `N=C(N)Nc1cc(NC(=O)CCNC(=O)C23CC4CC(CC(C4)C2)C3)cc(C(=O)NCC(=O)NC[C@H](NC(=O)[C@@H]2CCCN2S(=O)(=O)c2ccccc2)C(=O)O)c1`, the IC50 is 1.4 nM in data set [1]; < 0.1 nM in data set [2]; > 10000 nM in data set [3]; > 10000 nM in data set [4]; > 10000 nM in data set [5]; > 10000 nM in data set [6]. The compound further returned an IC50 in data set [7] of 100 nM. Besides, the Ratio IC50 in data set [8] was > 100.
On to `N=C(N)Nc1cc(NC(=O)CCCC(=O)NC23CC4CC(CC(C4)C2)C3)cc(C(=O)NCC(=O)NC[C@H](NC(=O)[C@@H]2CCCN2S(=O)(=O)c2ccccc2)C(=O)O)c1`, for which the IC50 was 1 nM in data set [1]; 0.3 nM in [2]; > 10000 nM in data set [3]; 980 nM in data set [4]; > 10000 nM in data set [5]; > 10000 nM in [6]. Further, in data set [7], the IC50 is 161 nM. Further, in [8], the Ratio IC50 was > 100.
`N=C(N)NCCCCC(=O)Nc1ccc(C[C@H](NC(=O)[C@@H]2CCCN2S(=O)(=O)c2ccccc2)C(=O)O)cc1`: the results for the IC50 in data set [9], in data set [10] and in data set [11] were > 10000 nM, 0.5 nM and > 10000 nM, respectively.
In the case of `N=C(N)NCCCCCC(=O)NC[C@H](NC(=O)[C@@H]1CCCN1S(=O)(=O)c1ccccc1)C(=O)O`, the 50% inhibitory concentration (IC50) in [9] was 830 nM; in data set [10], 316 nM; in [11], 10000 nM.
